Reference: PMC7881813 (The Indian Journal of Medical Research, 2020)

Experiments:
EAC-bearing mice [1] = assay: Haematological parameters of EAC-bearing mice; assay type: in vivo, mouse; conditions: for Effect on haematological counts (in words): respective IC50 dosage; for Hb / Platelets / RBC / WBC: treatment at IC50 dose, mean±SD n=6
Procedure, shortened: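 Female Swiss albino mice (7–8 wk) inoculated intraperitoneally with 1×10⁶ EAC cells on day 0, then treated on days 1–10. After 4 h fasting, heparinised cardiac blood collected. Haemoglobin by Sahli's method; RBC, WBC and platelets on an automated haematology analyser. Mean±SD, six mice per group.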

EAC-bearing mice [2] = assay: Survivability study; assay type: in vivo, mouse; conditions: respective IC50 dosages, n=10
Procedure, shortened: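 EAC-bearing mice (1×10⁶ cells intraperitoneally), ten per group, treated beginning 24 h after inoculation. Survival days recorded. ILS% = (T−C)/C×100, with T the survival days of treated mice and C those of untreated mice. Kaplan–Meier survival analysis.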

EAC cells = assay: In vivo IC50 determination in EAC cells by trypan blue dye exclusion; conditions: Mus musculus, 24 h, read-out: IC50 (50 per cent lethality of EAC cells) in vivo
MCF-7 cells [3] = assay: MTT assay for IC50 determination, MCF-7; assay type: cell-based; conditions: Homo sapiens, MCF7, read-out: IC50 for MCF-7
MDA-MB-231 cells [4] = assay: MTT assay for IC50 determination, MDA-MB-231; assay type: cell-based; conditions: Homo sapiens, MDA-MB-231, read-out: IC50 for MDA-MB-231
EAC-bearing mice [5] = assay: Hepatotoxicity and kidney toxicity parameters of EAC-bearing mice; assay type: in vivo, mouse; conditions: treatment at IC50 dosage; for ALP / ALT / AST / Creatinine / Urea: EAC-bearing mice, mean±SD n=6
normal murine fibroblast = assay: MTT cytotoxicity on normal mouse fibroblast; assay type: cell-based; conditions: xanthones up to highest concentration, cisplatin at 20 μM, XD at 1 and 5 μM
[6] = system: liver cytosol of EAC-bearing mice; assay: Antioxidative enzymes and LPO in liver cytosol of EAC-bearing mice; assay type: in vivo, mouse
Procedure, shortened: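 Liver from female Swiss albino mice bearing intraperitoneal EAC. After 15 days of treatment: GST in liver cytosol, rise in A340 with CDNB substrate, as CDNB-GSH conjugate formed per min per mg protein. GPx in post-mitochondrial fraction, fall in A340 after H₂O₂ addition, as nmol NADPH used per min per mg protein. Mean±SD, six per group.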

normal mice = assay: Chronic toxicity study with therapeutic dosage of XD; assay type: in vivo, mouse; conditions: 8 μM, oral, 40 days, data not shown
Procedure, shortened: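 Normal mice dosed orally with XD for 40 days; controls got 0.9% saline. After 4 h fasting, blood drawn by cardiac puncture, clotted, spun at 2000×g for 15 min, serum held at −20°C. ALT, ALP, urea and creatinine measured on an automated clinical chemistry analyser.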

[7] = system: EAC, MCF-7 and MDA-MB-231 cells; assay: Intracellular ROS generation; assay type: cell-based; conditions: XD at respective IC50 (8.1, 1 and 5 μM), in vivo and in vitro, vs untreated
normal fibroblast = assay: Intracellular ROS generation; assay type: cell-based, mouse; conditions: treatment with 50 μM
MCF-7 cells [8] = assay: Comet assay, MCF-7 cells; assay type: cell-based, human; conditions: MCF-7, XD 1 μM
Procedure, shortened: (§1)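 Alkaline comet assay, about 10⁴ cells/slide in 1% low-melt agarose over normal agarose, capped with 0.5% low-melt agarose. Lysis overnight at 4°C (2.5 M NaCl, 100 mM Na₂-EDTA, 10 mM Tris, 1% Triton X-100, 10% DMSO, pH 10.0). Electrophoresis at pH 13.1, 30 min, 300 mA, 20 V. Tris neutralisation, ethidium bromide staining. Per cent damaged cells among 150–200 scored per slide.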

MDA-MB-231 cells [9] = assay: Comet assay, MDA-MB-231 cells; assay type: cell-based, human; conditions: MDA-MB-231, XD 5 μM
Procedure, shortened: as §1

[10] = system: normal cells (fibroblast); assay: Comet assay, normal fibroblast; assay type: cell-based, mouse; conditions: highest dose of 40 μM
Procedure, shortened: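 Mouse fibroblasts treated with XD 24 h after seeding and harvested 48 h later. Alkaline comet assay: cells in low-melt agarose layers, overnight lysis at 4°C at pH 10.0, electrophoresis at pH 13.1 for 30 min (300 mA, 20 V), neutralisation, ethidium bromide stain. Fluorescence microscopy; damaged-cell per cent and tail length from 150–200 cells per slide.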

[11] = system: EAC, MCF-7 and MDA-MB-231 cells; assay: DNA fragmentation assay; assay type: cell-based; conditions: XD at respective IC50 dosage (8.1, 1 and 5 μM)
[12] = system: EAC, MCF-7 and MDA-MB-231 cells; assay: Cell cycle phase distribution by flow cytometry; assay type: cell-based; conditions: 10 days of treatment in vivo and 48 h in vitro, vs control
Procedure, shortened: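 EAC cells taken from mice 10 days after daily XD dosing (days 1–10 after intraperitoneal inoculation with 1×10⁶ cells), PBS-washed and haemocytometer-counted. […] Cell-cycle distribution, including SubG0, by flow cytometry. Repeated at least three times.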

[13] = system: EAC, MCF-7 and MDA-MB-231 cells; assay: TUNEL assay; assay type: cell-based; conditions: in vivo and in vitro models, vs control
Procedure, shortened: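 EAC cells recovered from the peritoneum of mice after 10 days of XD dosing, PBS-washed, smeared and fixed in 4% paraformaldehyde. MCF-7 and MDA-MB-231 cells grown on coverslips and fixed in paraformaldehyde. Fluorescein in situ cell-death (TUNEL) kit used per manufacturer; positive cells imaged by fluorescence microscopy at ×20.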

Bax:Bcl-2 = assay: Western blot Bax:Bcl-2 ratio; assay type: cell-based; conditions: EAC, MCF-7 and MDA-MB-231 cells, XD-treated vs control
Procedure, shortened: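 Whole-cell extracts prepared from control and XD-treated EAC, MCF-7 and MDA-MB-231 cells. Bax and Bcl-2 immunoblotted and the Bax:Bcl-2 ratio calculated. EAC cells came from mice dosed on days 1–10 after intraperitoneal tumour inoculation. Repeated at least three times, mean±SD.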

[14] = EAC-bearing mice, XD-treated 8.1 µM

N.N.[Cl][Pt][Cl] [Cisplatin, reference compound]
Effect on haematological counts (in words) (EAC-bearing mice [1]): lowering of RBC, Hb and platelets
Hb (EAC-bearing mice [1]): 2.1 ± 0.4 g/dL
Platelets (EAC-bearing mice [1]): 200±2 10^3/µl
RBC (EAC-bearing mice [1]): 2.7±0.6 10^6/µl
WBC (EAC-bearing mice [1]): 35.8±0.8 10^3/µl
Increase in life span of tumour-bearing mice (ILS%) (EAC-bearing mice [2]): 36.36%

COc1cc(O)c2c(=O)c3c(OC)c(OC)ccc3oc2c1 [XA, 1-hydroxy-3,7,8-trimethoxyxanthone]
IC50 (EAC cells): 48.5 µM
IC50 (MCF-7 cells [3]): 30 µM
IC50 (MDA-MB-231 cells [4]): 50 µM
Hb (EAC-bearing mice [1]): 7.5 ± 0.8 g/dL
Platelets (EAC-bearing mice [1]): 456±3 10^3/µl
RBC (EAC-bearing mice [1]): 4.15±0.4 10^6/µl
WBC (EAC-bearing mice [1]): 30.8±0.6 10^3/µl
ALP (EAC-bearing mice [5]): 103±3 IU/l
ALT (EAC-bearing mice [5]): 91±3 IU/l
AST (EAC-bearing mice [5]): 350±1 IU/l
Creatinine (EAC-bearing mice [5]): 1.7 ± 0.09 mg/dL
Urea (EAC-bearing mice [5]): 71 ± 8 mg/dL
Increase in life span of tumour-bearing mice (ILS%) (EAC-bearing mice [2]): 45%

COc1cc(O)c2c(=O)c3c(O)ccc(OC)c3oc2c1 [XB, 1,8-dihydroxy-3,5-dimethoxyxanthone]
IC50 (EAC cells): 48.5 µM
IC50 (MCF-7 cells [3]): 25 µM
IC50 (MDA-MB-231 cells [4]): 30 µM
Hb (EAC-bearing mice [1]): 7.4 ± 0.5 g/dL
Platelets (EAC-bearing mice [1]): 596±4 10^3/µl
RBC (EAC-bearing mice [1]): 4.75±0.3 10^6/µl
WBC (EAC-bearing mice [1]): 24.6±0.6 10^3/µl
ALP (EAC-bearing mice [5]): 160±5 IU/l
ALT (EAC-bearing mice [5]): 93±4 IU/l
AST (EAC-bearing mice [5]): 335±8 IU/l
Creatinine (EAC-bearing mice [5]): 1.1 ± 0.09 mg/dL
Urea (EAC-bearing mice [5]): 67 ± 8 mg/dL
Increase in life span of tumour-bearing mice (ILS%) (EAC-bearing mice [2]): 63%

COc1cc(O)c2c(=O)c3c(OC)ccc(OC)c3oc2c1 [XC, 1-hydroxy-3,5,8-trimethoxyxanthone]
IC50 (EAC cells): 32.4 µM
IC50 (MCF-7 cells [3]): 8 µM
IC50 (MDA-MB-231 cells [4]): 25 µM
Hb (EAC-bearing mice [1]): 7.9 ± 0.9 g/dL
Platelets (EAC-bearing mice [1]): 441±2 10^3/µl
RBC (EAC-bearing mice [1]): 5.75±0.2 10^6/µl
WBC (EAC-bearing mice [1]): 27.2±0.8 10^3/µl
ALP (EAC-bearing mice [5]): 106±2 IU/l
ALT (EAC-bearing mice [5]): 85±5 IU/l
AST (EAC-bearing mice [5]): 355±9 IU/l
Creatinine (EAC-bearing mice [5]): 1.2 ± 0.09 mg/dL
Urea (EAC-bearing mice [5]): 79 ± 8 mg/dL
Increase in life span of tumour-bearing mice (ILS%) (EAC-bearing mice [2]): 81%

COc1cc(O)c2c(=O)c3c(O)ccc(O)c3oc2c1 [XD, 1,5,8-trihydroxy-3-methoxyxanthone]
IC50 (EAC cells): 8.1 µM
IC50 (MCF-7 cells [3]): 1 µM
IC50 (MDA-MB-231 cells [4]): 5 µM
Effect on normal murine fibroblast (normal murine fibroblast): without affecting the normal cells
Effect on haematological counts (in words) (EAC-bearing mice [1]): lower WBC and platelet counts back to normal level
Hb (EAC-bearing mice [1]): 10 ± 2 g/dL
Platelets (EAC-bearing mice [1]): 341±8 10^3/µl
RBC (EAC-bearing mice [1]): 5.05±0.5 10^6/µl
WBC (EAC-bearing mice [1]): 17.2±0.2 10^3/µl
ALP (EAC-bearing mice [5]): 57.2±2 IU/l
ALT (EAC-bearing mice [5]): 79±2 IU/l
AST (EAC-bearing mice [5]): 205±5 IU/l
Creatinine (EAC-bearing mice [5]): 0.7 ± 0.09 mg/dL
Urea (EAC-bearing mice [5]): 41 ± 8 mg/dL
Liver and kidney toxicity parameters in tumour-bearing mice (EAC-bearing mice [5]; compared to normal mice): almost back to normal
Increase in life span of tumour-bearing mice (ILS%) (EAC-bearing mice [2]): 140%
CAT ([6]; Drug control group): 0.4±0.06 units/mg
GPx ([6]; Drug control group): 8.28 ± 0.6 nmol/mg
GSH ([6]; Drug control group): 2.6 ± 0.3 nmol/mg
GST ([6]; Drug control group): 8 ± 0.6 nmol/mg
LPO ([6]; Drug control group): 1.6 ± 0.09 mol/mg
SOD ([6]; Drug control group): 17±6 units/mg
GPx [6, 14]: 9.9 ± 2 nmol/mg
GSH [6, 14]: 5.72 ± 1 nmol/mg
GST [6, 14]: 15 ± 5 nmol/mg
LPO [6, 14]: 1.8 ± 0.09 mol/mg
SOD [6, 14]: 35±0.8 units/mg
Chronic toxicity (liver and kidney toxicity parameters) (normal mice): did not show any toxicity
ROS level [7]: significantly (P<0.001) increased
ROS generation in normal fibroblast (normal fibroblast): augmentation of ROS generation was not seen
per cent of damaged cells (comet assay) (MCF-7 cells [8]): 65 per cent
per cent of damaged cells (comet assay) (MDA-MB-231 cells [9]): 67 per cent
DNA damage in normal cells (comet assay) [10]: no DNA damage was seen in normal cells
DNA fragmentation [11]: smearing pattern
SubG0 population [12]: significantly (P<0.001) increase
Apoptosis by TUNEL assay [13]: significant apoptosis
intracellular Bax:Bcl-2 ratio (Bax:Bcl-2): significant (P<0.001) augmentation
